From paper PMC2606940 (The Journal of General Physiology, 2009)
Substitutions are numbered along the chain they refer to. Where a name gives a salt, the structure may show the parent alone.

Columns and labels:
CLC-0 E166A mutant = target: T1, CLC-0 E166A mutant (Torpedo marmorata, UniProt P21564, C212S/E166A); assay type: cell-based; details: for K1/2 (range in words): −140 mV (Fig. 10 C)
T1 sequence (P21564 1-805 E166A/C212S): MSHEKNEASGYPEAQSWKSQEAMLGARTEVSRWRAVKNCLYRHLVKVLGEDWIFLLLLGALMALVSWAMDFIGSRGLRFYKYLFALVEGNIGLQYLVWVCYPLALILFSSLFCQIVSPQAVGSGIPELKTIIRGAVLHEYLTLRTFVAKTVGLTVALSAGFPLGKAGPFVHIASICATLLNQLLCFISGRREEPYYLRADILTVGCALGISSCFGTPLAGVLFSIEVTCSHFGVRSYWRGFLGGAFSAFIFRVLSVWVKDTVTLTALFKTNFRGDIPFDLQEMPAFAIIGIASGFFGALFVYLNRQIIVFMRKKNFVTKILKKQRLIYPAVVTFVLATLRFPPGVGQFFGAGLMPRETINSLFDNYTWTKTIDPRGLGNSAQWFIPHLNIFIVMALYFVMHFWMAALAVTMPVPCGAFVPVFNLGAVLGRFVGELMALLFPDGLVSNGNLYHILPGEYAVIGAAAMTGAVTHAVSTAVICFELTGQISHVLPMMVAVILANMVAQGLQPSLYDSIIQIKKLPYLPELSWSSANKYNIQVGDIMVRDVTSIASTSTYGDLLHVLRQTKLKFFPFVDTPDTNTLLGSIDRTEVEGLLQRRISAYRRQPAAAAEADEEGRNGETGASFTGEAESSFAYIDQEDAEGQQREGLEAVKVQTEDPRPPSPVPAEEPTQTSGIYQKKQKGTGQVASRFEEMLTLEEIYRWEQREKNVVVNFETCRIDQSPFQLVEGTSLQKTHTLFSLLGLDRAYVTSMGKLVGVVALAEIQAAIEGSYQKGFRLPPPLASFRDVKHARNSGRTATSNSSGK
Summary of the method: (§1)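 HEK293 cells expressed C212S-background CLC-0 mutants and were recorded 1–3 d post-transfection as inside-out patches in symmetrical 130 mM NaCl, 10 mM HEPES, pH 7.4. CPA, fatty acids or alkyl sulfates flowed continuously on the cytoplasmic side. C10–C12 compounds were diluted into bath solution from 10 mM DMSO stocks. Test steps ran from +80 to −160 mV after a +80 mV prepulse. Steady-state current was normalized to the mean of pre- and post-blocker controls, and a Langmuir K1/2 was taken at each voltage from ~4–6 patches.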

CLC-0 E166Q mutant = target: T2, CLC-0 E166Q mutant (Torpedo marmorata, UniProt P21564, C212S/E166Q); assay type: cell-based; details: 5 μM SDS
T2 sequence (P21564 1-805 E166Q/C212S): T1 sequence (P21564 1-805 E166A/C212S) with A166Q
Summary of the method: as §1

| SMILES | blocking affinity (in words) (CLC-0 E166A mutant) | K1/2 (range in words) (CLC-0 E166A mutant) | further results |
| --- | --- | --- | --- |
| CS(=O)(=O)SCCS(=O)(=O)O [2-sulfonatoethyl MTS] | lower affinities than that observed with SDS | – | – |
| CCCCCCCCCCCCOS(=O)(=O)O [SDS, dodecyl sulfate] | high affinity | – | block of current (CLC-0 E166A mutant; 5 μM SDS, −160 mV): ~50%; effect on current (CLC-0 E166Q mutant): very limited effect |
| CCCCCCCCCCCC(=O)O [dodecanoate] | – | low μM range | – |
| CCCCCCCCO [Octanol] | low affinity | – | voltage dependence of the block (CLC-0 E166A mutant): no voltage dependence |
| CCC(=O)O [propionate] | – | mM range | – |
| CCCCCCCCCC(=O)O [decanoate] | – | low μM range | – |
| CCCC(=O)O [butyrate] | – | mM range | – |
| CS(=O)(=O)SCCCCCS(=O)(=O)O [5-sulfonatopentyl MTS] | lower affinities than that observed with SDS | – | – |
